This passage reports cytotoxicity results from ChEMBL document CHEMBL4513216, “Probing the Open Global Health Chemical Diversity Library for Multistage-Active Starting Points for Next-Generation Antimalarials” (ACS Infect Dis, 2020).

A short description of this data set: Toxicity liver stage against HepG2, at 10uM. Conditions: human, HepG2-A16-CD81EGFP cells; read-out: INHIBITION
Set-up: test concentration 10 uM, cell line HepG2-A16-CD81EGFP. The data set is classed as cell-based. A digest of the protocol: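 Uninfected HepG2-A16-CD81EGFP cells, 3 × 10^3 per well, 1536-well, plated on prespotted compound at 10 μM final, parasite-free screening media added to match infected plates; puromycin 10 μM positive, DMSO 0.5% negative; run in parallel with 48 h PbLuc assay at 37 °C, 5% CO2; viability by CellTiter-Glo luminescence, normalized to controls.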
Turning to `COCCNC(=O)[C@H]1CN2CCC1C[C@@H]2Cn1cc(C(C)(C)C)nn1` (some centres not stated), the cytotoxicity at 10 µM worked out at 7.95%. The figure for `CC(C)(O)c1cc(CC2(NCC3CCCCC3)COC2)no1` is 0.0962%; for `COc1ccccc1C(=O)N1CC(=O)N(Cc2ccco2)CC(O)C1` (configuration not stated) it is 4.45%; for `COC(=O)c1cc2c(=O)n(C3CC3)ccc2nc1C` it is -47%.

As to `COCCNC(=O)Cn1cc(OCc2ccc(F)cc2)c(=O)cc1CO`, the cytotoxicity at 10 µM stood at 2.73%.

`Cc1ccc(C)c(S(=O)(=O)NCCOc2ccc3nnc(C)n3n2)c1`: the cytotoxicity at 10 µM is -11.3%. For `COC(=O)c1ccc(S(=O)(=O)N2CCC(Oc3cccnn3)CC2)cc1`, the cytotoxicity at 10 µM was -4.83%. Consider `O=c1[nH]nc2nc(N3CCOCC3)ccn12`, for which the cytotoxicity at 10 µM is -5.08%.

Turning to `O=C(Nc1ccc(Cl)cc1)c1nn(C2CCS(=O)(=O)C2)c2c1CCCC2` (configuration not stated), the cytotoxicity at 10 µM is 2.96%. To `O=C(CC1Cn2ncnc2NC1=O)Nc1ccc(F)c(F)c1` (configuration not stated) belongs 2.02%. The figure for `O=C(CSC1CCc2ccccc2NC1=O)NCc1ccccc1` (configuration not stated) is 6.37%; for `NC(=O)c1ccc(NC(=O)Cn2cc(-c3ccccc3)ncc2=O)cc1` it is 4.6%. The figure for `O=C(Cc1csc(-c2ccc(Cl)cc2)n1)NC(C(=O)O)c1ccccc1` (configuration not stated) is 4.91%; for `COc1cc(OC)c(C2SCC(=O)Nc3n[nH]cc32)cc1OC` (configuration not stated) it is -6.08%; for `O=C(O)C1CCCN1c1nc(-c2ccc(Cl)cc2)cc(C(F)(F)F)n1` (configuration not stated) it is 30.1%. Regarding `CCn1nc(C)c2ncnc(N3CCCC(C)C3)c21` (configuration not stated), the cytotoxicity at 10 µM was 9.18%. For `Cc1cc(C)nc(C2CCN(C(=O)CO)CC2)n1`, the cytotoxicity at 10 µM stood at 2.53%. For the compound `O=S(=O)(N1CCCC1)N1CC(c2ccnc(Nc3ccccn3)n2)C1`, the cytotoxicity at 10 µM was determined as 11.8%. As to `COCCN1CCC1c1cc(N)nc(C)n1` (configuration not stated), the cytotoxicity at 10 µM worked out at 7.75%. For the compound `CCN(CCCc1ccccc1)CC1(C)Cc2c(N)nc(N)nc2O1` (configuration not stated), the cytotoxicity at 10 µM is 0.822%.

Turning to `CN1CCCC1c1cncc(C(=O)NCCN2CCCCC2)n1` (configuration not stated), the cytotoxicity at 10 µM is 0.388%. To `CC(C)c1nnc(CCC(=O)N2CCCC(c3cnccn3)C2)o1` (configuration not stated) belongs 1.88%. The figure for `CC(=O)N1CCC(Cc2cnc(Nc3cc(C)on3)cn2)CC1` is 3.48%. The figure for `O=C(C1CC1)N1CCC(O)(CN2CCN(c3ccccc3)CC2)C1` (configuration not stated) is -3.3%; for `CN(C)CCN(C)C(=O)Cn1cccc2cc(-c3ccc(F)cc3)nc1-2` it is -24.4%; for `COc1ccc(F)cc1-c1ccccc1CC1(C(=O)O)CCOCC1` it is 5.57%. `CCC(=O)N1CCC(Cc2ccccc2-c2cccc(C)c2)(C(N)=O)C1` (configuration not stated): the cytotoxicity at 10 µM was -27.5%. Regarding `Cc1noc(C)c1-c1cncc(C2CCCN2Cc2cn(C)cn2)n1` (configuration not stated), the cytotoxicity at 10 µM is -20.4%. The figure for `Cc1cc(N2CCCC2c2nccnc2C)ncn1` (configuration not stated) is -20.8%; for `CC(=O)N1CCC(c2nccnc2-c2ccc(F)c(F)c2)CC1` it is -19.1%. As for `Nc1nc2nc(C3CCCN(C(=O)c4cnccn4)C3)ccc2s1` (configuration not stated), the cytotoxicity at 10 µM was -16%. The figure for `CN(C)c1cc(C(F)(F)F)cc(-c2ccc(C(=O)O)cc2)n1` is 9.15%; for `CC(=O)Nc1ccc(SCC(O)COCc2ccco2)cc1` (configuration not stated) it is 8.45%. In the case of `Cc1nc(CCCC(=O)Nc2cccc(N3CCNC3=O)c2)cs1`, the cytotoxicity at 10 µM is -2.26%. The figure for `COCC1CCN(CCOc2ccc(C#N)cc2OC)CC1` is 4.11%. To `CC(=O)N1CCCN(Cc2csc(C)n2)c2ccccc21` belongs 0.00333%; to `CN(Cc1ccsc1)C(=O)c1nc(N2CCCCC2)ncc1Cl`, -27.4%. Take `CCC(CNC(=O)COC)Oc1cccc(F)c1` (configuration not stated): the cytotoxicity at 10 µM was -44.6%.

For `CC(C)(C)c1noc(CN2CCCc3cc(OC(F)(F)F)ccc32)n1`, the cytotoxicity at 10 µM is -0.813%. For the compound `CC(NC(=O)CN1C=Nc2ccccc2S1(=O)=O)C1CC1` (configuration not stated), the cytotoxicity at 10 µM came to 4.53%.

For `CCc1ccc(CC(=O)N2CCN(c3nccn3C)CC2)cc1`, the cytotoxicity at 10 µM was -0.647%. As to `CN(C(=O)CNCCn1cccn1)C1(C#N)CCCCC1`, the cytotoxicity at 10 µM was 2.04%. With `Cc1ccc(C(=O)N(C)Cc2c(C)noc2C)c(=O)[nH]1`, the cytotoxicity at 10 µM was -8.2%. To `CCN(C(=O)CN1CCC(c2cc3ccccc3[nH]2)CC1)C1CC1` belongs 0.99%; to `CCN(C(=O)C(C)S(=O)(=O)Cc1nc(C)no1)c1ccccc1` (configuration not stated), 4.03%. As for `O=C(Nc1cccc(OCC(F)F)n1)c1ccncc1`, the cytotoxicity at 10 µM is -6.02%. The figure for `CC(CO)NC(=O)c1ccc(NCc2cc(C#N)ccc2F)cc1` (configuration not stated) is 1.98%; for `Cc1ccc(CNC(=O)c2oc3ccccc3c2CN(C)C)n1C` it is 0.521%; for `N#Cc1cc(NC(=O)C2CC=CC2)ccc1N1CCC(O)CC1` it is -9.29%. For the compound `Cc1ccc(F)cc1S(=O)(=O)N(C)CC(N)=O`, the cytotoxicity at 10 µM was -12.6%.

Take `CCCNC(=O)COc1ccc(C)cn1`: the cytotoxicity at 10 µM was -14.5%. In the case of `CN(C)C(=O)c1cccc(NC(=O)N(CCO)Cc2ccsc2)c1`, the cytotoxicity at 10 µM was -13.4%. The figure for `CN1CCC2(CC1)CN(C(=O)c1cccnc1)c1ccc(Cl)cc12` is -109%. As for `COC[C@@H]1CC[C@H]2[C@H](CCN2S(=O)(=O)c2ccc(F)cc2)O1`, the cytotoxicity at 10 µM was -2.76%. The figure for `CCn1cc(CN2CCCn3nc(CNS(C)(=O)=O)cc3C2)c(C)n1` is 4.06%; for `CO[C@@H]1c2ccccc2C2(CCN(C(=O)CNC(=O)C(C)C)CC2)[C@H]1O` it is -3.26%. The figure for `Cc1cc(C)n(CCN(C)Cc2c[nH]nc2-c2ccc3c(c2)OCO3)n1` is 0.562%.

Consider `Cc1nc[nH]c1C(=O)NCc1cccnc1N(C)C1CCCCC1`, for which the cytotoxicity at 10 µM was -4.12%.

Consider `O=C(c1ncoc1C1CC1)N1CCN(CCOc2ccccc2)CC1`, for which the cytotoxicity at 10 µM is -6.93%. To `COc1ccc(C(=O)NC2CC2)c(OC2CCN(CC3CC3)CC2)c1` belongs -1.47%. The figure for `NC(=O)c1cc2c(nc1-c1ccc3c(c1)OCCO3)CCC2` is -1.88%; for `CN(CCc1cnn(C)c1)C(=O)Cn1c(=O)[nH]c2ccccc21` it is 4.5%.

As for `N#CC1(C(=O)N2C[C@H](Nc3ccnc(N)n3)[C@@H](C3CC3)C2)CCOCC1`, the cytotoxicity at 10 µM was -1.2%. Regarding `NCCc1cccc(CN2CCN(c3ccccc3)C(=O)C2)c1`, the cytotoxicity at 10 µM worked out at 3.47%. The figure for `CCn1cc(Cn2cc(-c3cccc(C(C)N(C)C)c3)nn2)cn1` (configuration not stated) is -6.97%; for `CN(C)CCNC(=O)CCC1CCN(C(=O)c2ccc(O)cn2)CC1` it is 1.23%; for `O=C(NCc1cn2cccnc2n1)C1CC(=O)N(Cc2cccnc2)C1` (configuration not stated) it is -3.23%. Take `CSCCC(=O)N(C/C=C/c1ccccc1)CCO`: the cytotoxicity at 10 µM is -4.47%.

Regarding `COc1ccc([C@@H]2CN(C(=O)CCn3cccn3)C[C@H]2NC(C)=O)cc1`, the cytotoxicity at 10 µM is 7.18%. The figure for `CC(c1cccs1)N(C)C(=O)c1cc(CN(C)Cc2ccccc2)on1` (configuration not stated) is 5.44%; for `O=S(=O)(c1cc(F)ccc1F)N1CCCC1c1ccco1` (configuration not stated) it is 11.2%.

Consider `Cc1ccccc1[C@@H]1CN(C(=O)c2ccc3[nH]nnc3c2)C[C@H]1C(=O)O`, for which the cytotoxicity at 10 µM is -7.21%. To `Cc1nc(C(=O)N2CCc3c(nc(-c4ccncc4)[nH]c3=O)C2)cs1` belongs -6.37%. Regarding `CCc1ccc(CN2CCCC(CO)(CCOC)C2)cc1` (configuration not stated), the cytotoxicity at 10 µM was -0.26%. As to `CCCn1nc(C2CCNCC2)n(Cc2ccccc2)c1=O`, the cytotoxicity at 10 µM was -12.9%. To `O=C(c1cnco1)N1CCCC(Cc2nccs2)C1` (configuration not stated) belongs 4.84%. On to `Cc1nc(C2CCCN2Cc2nc(C3CC3)no2)no1` (configuration not stated), for which the cytotoxicity at 10 µM is -12.7%. As for `CCOc1ccccc1C(CC(=O)Nc1ccncc1)NC(C)=O` (configuration not stated), the cytotoxicity at 10 µM is -12.6%. To `CN(C)S(=O)(=O)c1ccc(CN2CCCC2CO)o1` (configuration not stated) belongs -6.88%.

Consider `COc1ncccc1CNC(=O)NCCNC(=O)c1ccco1`, for which the cytotoxicity at 10 µM was -0.313%. The figure for `Cc1ccc(C(O)CNCCn2cccn2)cc1C` (configuration not stated) is -6.11%; for `Cc1cnn(CCNCc2ccccc2Oc2cccnc2)c1` it is 6.33%. To `Cc1cnn(CCC(=O)N2CCCN(c3ncccc3C#N)CC2)c1` belongs 4.11%. The figure for `Cn1ccnc1CN1CCN(CC(O)c2ccco2)CC1` (configuration not stated) is 2.38%; for `CCOc1ccc(CC(CNC(=O)c2occc2C)C(N)=O)cc1` (configuration not stated) it is 5.17%; for `Fc1ccccc1CNc1ccnc(C2CCNCC2)c1` it is 8.88%.

With `CC(=O)N1CCOCC2(CN(Cc3ccc(C)o3)CCO2)C1` (configuration not stated), the cytotoxicity at 10 µM stood at 6.41%. Take `O=C1[C@H]2CN(Cc3cccs3)C[C@H]2CN1c1cncnc1`: the cytotoxicity at 10 µM was -13.8%. On to `CN(C)CCN1CCOCC2(C1)CN(Cc1ccco1)CCO2` (configuration not stated), for which the cytotoxicity at 10 µM was -111%. In the case of `O=C(NC1CC1)[C@@H]1CCO[C@@H]2CCN(C3CCOCC3)C[C@@H]21`, the cytotoxicity at 10 µM is -9.87%. Consider `c1cn(-c2cnc(C3CCNCC3)cn2)cn1`, for which the cytotoxicity at 10 µM was -5.72%.

For `c1cnc(N2CCOCC3(CCCN(CC4CC4)C3)C2)cn1` (configuration not stated), the cytotoxicity at 10 µM was -15.8%.

For `C[C@@H]1C(=O)NC[C@H]2CN(CCc3ccccc3)C[C@H]21`, the cytotoxicity at 10 µM is 5.45%. As to `O=S(=O)(C1CC1)N1CCC2(CC1)CC(Oc1cccnc1)CO2` (configuration not stated), the cytotoxicity at 10 µM was -2.27%. The figure for `CN(C)C(=O)N1C[C@H]2CC[C@@H](C1)N(C(=O)c1cccc(N(C)C)c1)C2` is 0.502%; for `O=C(CC(F)(F)F)N1C[C@H]2CC[C@@H](C1)N(Cc1ccccc1)C2=O` it is 7.71%; for `c1ccc(COC2C[C@@H]3CN(Cc4cccnc4)C[C@@H]3C2)cc1` (some centres not stated) it is 2.92%.
